Sampled rows, rich in hits. Any-hit rate of the full collection: about 1.5%.
Hsp70 activator: transcriptional activators of Hsp70; activation, % at 10 µM; HeLa Hsp70 promoter luciferase reporter, luminescence; scaled: vehicle 0, proteasome-inhibitor control 100%; 200,000 tested, 0.04% active;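 active means activation above the mean across all tested compounds plus 3 SD, cutoff set per campaign, cut at about 5.5% in these data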
MDM2 E3 inh: blocks human Mdm2 ubiquitin ligase activity; cell-based MDM2 ubiquitination luciferase reporter, 2 h; 0 = plate control, 100 = twice control, blank-subtracted; 210,000 tested, 0.11% active; Q00987; signal enhancement, % at 5 µM;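 active means signal enhancement of 30% or more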;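 further: luminescence tracks abundance of the self-degrading MDM2-luciferase fusion protein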
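Material: Stable MDM2–luciferase fusion reporter cells | Amount: 2000 cells seeded into each well | Dosing: One concentration, 5 µM, with 0.2% DMSO | Incubation: 4 h cell settling then 2 h compound exposure, 37 °C | Measured by: Luciferase luminescence | Read-out basis: % enhancement relative to plate controls after blank subtraction | Benchmarks: Control and blank well means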
Pf gamet viab: kills late stage P. falciparum gametocytes. P. falciparum stage V gametocytes, ATP luminescence, 24 h. inhibition, % at 10.9 µM. 150,000 tested, 0.065% active. AID 743093;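 active means inhibition above the mean plus 3 SD of compounds within the control limits, set per campaign, cut at about 38% in these data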
Wee1 stabilizer: human Wee1 degradation inhibition, primary screen; P30291; HeLa Luc-Wee1K328M stability, luciferase luminescence; 100% = proteasome inhibitor MG132 effect; reporter increase, % at 5 µM; 220,000 tested, 1.2% active;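 active means activation above the mean of all tested compounds plus 3 SD, set per screening run, cut at about 8.8% in these data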;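 further: cells exposed to compound for 20 h before luminescence read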
Target sequence (P30291 whole entry K328M): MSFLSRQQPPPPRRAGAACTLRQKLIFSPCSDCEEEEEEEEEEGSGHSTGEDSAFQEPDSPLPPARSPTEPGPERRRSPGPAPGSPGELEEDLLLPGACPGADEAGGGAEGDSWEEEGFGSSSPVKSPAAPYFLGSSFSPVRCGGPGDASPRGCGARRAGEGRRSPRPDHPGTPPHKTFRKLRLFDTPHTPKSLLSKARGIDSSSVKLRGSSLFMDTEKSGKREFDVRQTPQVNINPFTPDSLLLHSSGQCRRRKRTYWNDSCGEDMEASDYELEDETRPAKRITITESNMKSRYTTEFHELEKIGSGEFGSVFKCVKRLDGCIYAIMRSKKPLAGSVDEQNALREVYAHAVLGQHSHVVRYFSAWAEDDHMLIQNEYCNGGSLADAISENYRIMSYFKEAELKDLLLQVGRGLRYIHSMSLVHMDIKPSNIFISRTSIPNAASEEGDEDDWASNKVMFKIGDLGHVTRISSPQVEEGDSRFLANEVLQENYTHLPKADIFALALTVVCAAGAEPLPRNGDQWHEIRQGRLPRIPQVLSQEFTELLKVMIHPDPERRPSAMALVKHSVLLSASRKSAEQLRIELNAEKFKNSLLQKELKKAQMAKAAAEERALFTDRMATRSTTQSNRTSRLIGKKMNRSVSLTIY
m-calpain inh: calpain II (pig) inhibition; purified calpain II, fluorogenic peptide substrate, 30 min; inhibition, % at 16 µM; 220,000 tested, 0.37% active;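 active means inhibition above about 50%, limit read from the data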
Hits are given with their value; . = inactive; / = no result given.

SMILES | Hsp70 activator | MDM2 E3 inh | Pf gamet viab | Wee1 stabilizer | m-calpain inh
COc1ccc(N2CCN(C3CCCN(Cc4cccc(OC)c4)C3)CC2)cc1 (stereo not given) | / | / | . | / | /
O=C(Nc1ccc(S(=O)(=O)N2CCOCC2)cc1)c1cc(-c2ccccc2O)n[nH]1 | / | . | . | 10.2 | .
OCC1(Cc2ccccc2)CCN(Cc2cnc(-c3cccc4ccccc34)nc2)CC1 | . | . | / | . | .
CC(=O)c1cn(CCOc2ccc(F)cc2)c2ccccc12 | / | / | . | / | /
CC(c1ccccc1)C(NC(=O)OCC1c2ccccc2-c2ccccc21)C(=O)O (stereo not given) | / | / | . | / | /
Cc1ccc(CNC(=O)Nc2cccs2)cc1 | . | . | / | 9.1 | .
O=C(Oc1oc(-c2ccco2)nc1C=Nc1ccccc1)c1ccoc1 | . | . | . | 9.0 | .
CCOC(=O)N1CCN(C(=O)c2cccn3c(=O)c4sccc4nc23)CC1 | . | . | . | 10.2 | .
Clc1ccc(-n2ncc3c(NCC4CCCO4)ncnc32)cc1 (stereo not given) | . | . | / | 9.6 | .
CC1CCCN(C(=O)Cn2nnc(-c3ccc(S(C)(=O)=O)cc3)n2)C1 (stereo not given) | / | / | . | / | /
Cc1ccc(NS(=O)(=O)c2cc(C(=O)NCCSC3CCCCC3)ccc2C)cc1 | . | . | / | . | 56.5
Cc1ccc2c(c1)CCCN2C(=O)c1ccc2c(c1)OCO2 | . | . | / | . | 50.2
O=C1CSC(=S)N1N=C1CCCCCC1 | . | / | . | 13.4 | .
COc1ccc(/C=N/NC(=O)c2cc(-c3ccc4c(c3)OCO4)n[nH]2)cc1OC | . | . | . | . | .
O=C(CSc1nnc(-c2cccc(S(=O)(=O)N3CCCC3)c2)n1-c1ccccc1)Nc1ccc(C(=O)O)cc1 | . | / | . | . | .
Cc1cccc(OCCCSc2nc3ccc(C)cc3[nH]2)c1 | . | . | / | . | 71.4
COc1cccc(/C=N\NC(=O)c2ccc(Cn3cc(Br)c([N+](=O)[O-])n3)o2)c1O | . | . | / | . | .
Cc1ccc(S(=O)(=O)Nc2ccc(N(C)S(=O)(=O)c3ccc(C)cc3)cc2)cc1 | / | . | . | 10.2 | .
O=C(NNC(=O)c1nc2ccccc2[nH]1)OCc1ccccc1 | / | / | . | / | /
CC(C)(C)c1ccc(OCC(O)CN2CCc3ccccc3C2)cc1 (stereo not given) | / | / | . | / | /
COCCn1c(=O)[nH]c2cc(C(=O)NCCN3CCN(c4ccccc4)CC3)ccc2c1=O | . | . | . | 11.0 | .
O=C(CNC(c1ccccc1)c1ccccc1)Nc1c(F)cccc1F | . | . | . | . | .
O=[N+]([O-])C1=CC=C2C(=NC3(CCCCC3)N2O)C1=NCCc1ccccc1 | . | 30.7 | . | . | .
O=C(O)c1ccc(NC(=S)NC(=O)c2cncc(Br)c2)cc1 | / | / | . | / | /
CCCCCOC(=O)CSc1nnc(-c2cc(OC)c(OC)c(OC)c2)o1 | . | . | / | 9.0 | .
SMILES | Hsp70 activator | MDM2 E3 inh | Pf gamet viab | Wee1 stabilizer | m-calpain inh
Cc1nc(NC(=O)/C=C/c2ccccc2)n[nH]1 | . | 39.2 | . | . | .
COc1ccc(S(=O)(=O)N2CCN(c3ccccc3)CC2)cc1 | . | . | . | . | .
O=C(Nc1ccccc1C(=O)O)c1ccc(NC(=O)c2ccc(Br)o2)cc1 | . | . | / | . | .
Cc1ccc(S(=O)(=O)N2CCCC2C(=O)O)cc1 (stereo not given) | . | . | / | . | .
O=Cc1cn(-c2ccccc2)nc1-c1ccc2c(c1)OCCO2 | . | . | / | 9.2 | .
Cc1sc(NC(=O)c2ccc(Cl)s2)c(C(N)=O)c1C | . | . | / | 9.6 | .
COc1ccc(-n2c(C)cc(-c3cn4cccc(C)c4n3)c2C)cc1 | . | . | / | 8.8 | .
CC(=O)/C(N=Nc1ccc(-n2ccc(C(F)(F)F)n2)cc1)=C(\C)O | / | . | . | . | 93.0
CCOc1ccc(CN(CCO)CCO)cc1[N+](=O)[O-] | . | . | / | 9.0 | .
COc1ccccc1CN1[C@@H](CC(C)=O)c2cc(C(F)(F)F)ccc2S1(=O)=O | / | / | . | / | /
CCn1cc(C(=O)NCc2ccco2)c(=O)c2cc(S(=O)(=O)N3CCCC3)ccc21 | . | . | . | . | .
Cc1cc(C)nc(Oc2ccc(Br)cc2Br)n1 | . | . | / | 9.1 | .
Cn1c(-c2cccc(Br)c2)cnc1NCc1cccnc1 | . | . | . | . | .
O=C(Nc1ccccc1C(=O)O)c1cccc(NC(=O)c2ccc(Br)o2)c1 | . | . | / | . | 50.9
COc1ccc(Cl)cc1NC(=O)CN1CCc2ccccc2C1 | / | / | . | / | /
COc1ccc([C@H]2CC(=O)C=C(c3ccc(F)cc3OCc3ccccc3)C2)cc1OC | / | / | . | / | /
c1ccc(-n2ncc3c(NCC4CCCO4)ncnc32)cc1 (stereo not given) | . | . | / | . | .
O=C1CSC(=S)N1/N=C/C=C/c1ccccc1 | . | . | . | . | .
Cc1ccc(S(=O)(=O)N2CCN(C(=O)N3CCOCC3)C2c2ccc(N(C)C)cc2)cc1 (stereo not given) | . | . | / | 13.8 | .
CCOC(=O)c1cc(-c2csc(Nc3c(C)cc(C)cc3C)n2)on1 | / | . | . | . | .
O=C(C1CC1)N1CCc2cc(Br)cc(S(=O)(=O)N3CCN(c4ccccn4)CC3)c21 | . | . | / | . | .
C/C(CC(=O)Nc1ccc(N(C)C)cc1)=N\NC(=O)C(=O)NCc1ccccc1 | . | . | . | 9.9 | .
CC(C)CNC(=O)c1cccc(NC(=O)Cc2ccc(Br)cc2)c1 | . | . | . | . | .
NC(=O)[C@@H]1CCCNc2c(I)cc([N+](=O)[O-])cc2C(=O)N[C@@H](CO)C(=O)NCC(=O)N1 | . | / | / | . | .
Cc1cc(O)cc(=O)n1Cc1ccccc1 | / | / | . | / | /
SMILES | Hsp70 activator | MDM2 E3 inh | Pf gamet viab | Wee1 stabilizer | m-calpain inh
COCCNC(=O)c1cc(-c2ccncc2)nc2ccc(S(=O)(=O)N3CCOCC3)cc12 | . | . | . | . | .
CCOC(=O)[C@H]1[C@H]2COc3ccc(C)cc3[C@@H]2N2C(=O)c3cc(C)ccc3NC(=O)[C@@]12C | / | / | . | / | /
Nc1nc(CSC(=S)N2CCCCC2)nc(Nc2ccccc2)n1 | . | . | . | . | .
O=S(=O)(NC1CCC(NS(=O)(=O)c2c(F)cccc2F)CC1)c1ccc2c(c1)OCCO2 (stereo not given) | / | / | . | / | /
O=C(c1ccc(-c2nnc(-c3ccccc3)o2)cc1)N1CCCCCC1 | . | . | / | . | 59.9
OCC1(Cc2ccccc2)CCN(Cc2cnc(-c3ccc(Cl)cc3)nc2)CC1 | . | . | 42.4 | . | .
CC(C)(C)OC(=O)C[C@@H]1C/C=C\C[C@H](CC(=O)N[C@H](CO)Cc2ccccc2)C(=O)N[C@@H](Cc2c[nH]c3ccccc23)COC1=O | / | / | . | / | /
CC(C)(C)C(=O)NC(=S)Nc1ccccc1C(N)=O | . | . | . | 10.7 | .
O=C(CN(C(=O)C1CSC(=O)C1)c1cccc(F)c1)NC1CCCC1 (stereo not given) | . | . | . | 9.2 | .
Cc1cccc(C)c1N1CCN(CCn2c(=S)[nH]c3ccccc3c2=O)CC1 | / | / | . | / | /
CC1=NN(c2nc(-c3ccccc3)cs2)C(=O)C1 | . | . | / | . | .
O=C(CCOc1ccccc1)Nc1ccc(S(=O)(=O)N2CCCC2)cc1 | . | . | . | . | 56.9
